This is an account of results in ChEMBL document CHEMBL5712071, “BET bromodomain protein inhibition is a therapeutic option for medulloblastoma” (Oncotarget, 2013).

Assay [1] deals with ONS-76. In words: Anti-proliferative activity against human ONS-76 cells assessed as reduction in cell viability incubated for 96 hrs by MTT assay. In kind it is functional, cell-based. The conditions noted are these: ONS-76, 96 h. The method in brief: (§1)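 Cells seeded in triplicate at 2 × 10^3 per well and allowed to adhere for 24h. JQ1 was given as serial dilutions in full medium, 1nM-6µM, from a 10 mM DMSO stock. Viability was read by MTT at each time point and IC50 derived from dose-response curves. Culture media were RPMI 1640/10% FCS for HD-MB3 (plus 1% NEAA), ONS-76, Daoy and UW-228, and EMEM/10% FCS for D-283 and D-341.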
(Tetrazolium assays rely on reduction of a dye to a coloured formazan, in cell work by metabolically active cells.)

Assay [2] deals with UW228. The assay can be described thus: Anti-proliferative activity against human UW228 cells assessed as reduction in cell viability incubated for 96 hrs by MTT assay. The format is functional, cell-based. The conditions noted are these: UW228, 96 h. Put shortly: as §1
For assay [3], the target named is Bromodomain-containing protein 4 (Homo sapiens) (UniProt O60885). The note with it: D283 Med, dose 500.0 nM, time 72.0 hrs.
The subject of assay [4] is HD-MB03. In words: Anti-proliferative activity against human HD-MB03 cells assessed as reduction in cell viability incubated for 96 hrs by MTT assay. In kind it is functional, cell-based. The note with it: HD-MB03, 96 h. The method in brief: as §1
For assay [5], the system named is D341 cell line. The assay can be described thus: Induction of apoptosis in human D341 cells assessed as increase in population of cells in G1 phase at 500 nM incubated for 72 hrs by ELISA. The format is functional, cell-based. For orientation: ELISA stands for enzyme-linked immunosorbent assay.
Assay [6] relates to UW228. The assay can be described thus: Induction of apoptosis in human UW228 cells assessed as increase in population of cells in sub-G1 phase at 500 nM incubated for 72 hrs by flow cytometry. In kind it is functional, cell-based. Put shortly: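 PI flow cytometry: cells seeded in triplicate, adhered 24h, then exposed to 500 nM JQ1 or DMSO control (methods give 48h culture, legend gives 72h). Harvested by trypsin, washed 3 times in PBS, stained with propidium iodide 15 min, DNA content read by flow cytometry. Sub-G1 fraction taken as apoptotic. Experiments repeated at least 3 times.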
On the technique in general: A flow cytometer gives signals particle by particle.

Assay [7] has as its system HD-MB03. The assay can be described thus: Antitumor activity against human HD-MB03 cells xenografted in female athymic (nu/nu) mouse assessed as delay in time required for tumor growth to an average of 1000 mm3 at 50 mg/kg, ip for 28 days relative to untreated control. The conditions noted are these: time 28 day. In kind it is functional. The method in brief:
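Female athymic nu/nu mice, 4 weeks old, received 2 × 10^7 HD-MB3 cells in Matrigel subcutaneously in the left flank. At 150–200 mm3 they were randomised, n=7 per group, to JQ1 50 mg/kg ip daily or vehicle for 28 days or until tumours exceeded 1000 mm3. Calipers were used, with volume = (breadth × length × height)/2. Time to 1000 mm3 was analysed by Kaplan-Meier.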

Activity calls are given as the source filed them. The calls are words filed in the database; no cut-off is given here.

Broadly, the IC50 is the point on the concentration scale where inhibition reaches its midpoint. Regarding `Cc1sc2c(c1C)C(c1ccc(Cl)cc1)=N[C@@H](CC(=O)OC(C)(C)C)c1nnc(C)n1-2`, the IC50 in assay [1] is 0.175 µM; in assay [2] it was greater than 1 µM; in assay [4] it was 0.172 µM. In addition, in assay [3], the inhibition entry was “Active”. Moreover, the result in assay [5] and in assay [6] was Active. Also, the Time in assay [7] worked out at 8 days.
